ChEMBL document CHEMBL1122654, “Phosphorus analogues of gamma-aminobutyric acid, a new class of anticonvulsants” (J Med Chem, 1984)
Activity calls are given as the source filed them.

Tests used:
[1] = target: T1, GABA-A receptor; anion channel (Rattus norvegicus) (UniProt O09028+P15431+P18506+P18508+P19969+P20236+P23574+P23576+P28471+P28473+P30191+P62813+P63079+P63138+Q91ZM7+Q9ES14); test: Displacement of [3H]-GABA from Gamma-aminobutyric acid A receptor binding sites in brain homogenates (relative to 1 mM GABA) at 100 uM; format: tissue-based
Method in brief: (§1)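 Male Sprague-Dawley rat brain, frozen, homogenized in 50 mM Tris-citrate (pH 7.1 at 4 °C). Membranes treated with 0.05% Triton X-100 for 30 min at 37 °C and resuspended at 0.5–1.0 mg/mL protein. Incubated with 8 nM [3H]GABA for 5 min at 4 °C, stopped by centrifugation, and counted by scintillation. Test concentration 100 µM. Expressed as percent of the inhibition given by 1 mM GABA. Mean of two experiments, each in triplicate.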

Rattus norvegicus = species on record: Rattus norvegicus; test: (§2) Displacement of [3H]GABA from GABA-B binding sites in brain homogenates (relative to 100 uM baclofen) at 100 uM; format: tissue-based
Method in brief: (§3)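 Rat brain membrane binding (male Sprague-Dawley) using 10 nM [3H]GABA, with 100 µM isoguvacine present to block GABA-A sites. Test concentration 100 µM. Percent inhibition expressed relative to 100 µM baclofen. Mean of two separate experiments, each in triplicate.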

[2] = Partition coefficient (logP); format: physicochemical; conditions: octanol/water
Mus musculus [3] = test: In vivo anticonvulsant activity against electric shock induced seizures(MES) in mice 0.5 hr after ip administration; inactive at 600 mg/kg; format: functional, organism-based; parameters: dose 600 mg/kg
Mus musculus [4] = test: In vivo neurotoxicity at 600 mg/kg, number of animals exhibiting neurotoxicity in the rotarod test / number of animals tested at 0.5 hr; format: toxicity, organism-based; parameters: dose 600 mg/kg
Mus musculus [5] = test: In vivo anticonvulsant activity against pentylene tetrazole seizure threshold(SMC) in mice 0.5 hr after sc administration; inactive at 600 mg/kg; format: functional, organism-based; parameters: dose 600 mg/kg
Mus musculus [6] = test: In vivo anticonvulsant activity against electric shock induced seizures(MES) in mice 4 hr after ip administration; inactive at 600 mg/kg; format: functional, organism-based; parameters: dose 600 mg/kg
Mus musculus [7] = test: In vivo anticonvulsant activity against pentylene tetrazole seizure threshold(SMC) in mice 4 hr after sc administration; inactive at 600 mg/kg; format: functional, organism-based; parameters: dose 600 mg/kg
Mus musculus [8] = test: In vivo neurotoxicity at 600 mg/kg, number of animals exhibiting neurotoxicity in the rotarod test / number of animals tested 4 hr; format: toxicity, organism-based; parameters: dose 600 mg/kg
[9] = target: GABA B receptor (Rattus norvegicus) (UniProt Q9Z0U4+O88871); test: as §2; format: tissue-based; method in brief: as §3
Mus musculus [10] = test: In vivo anticonvulsant activity against electric shock induced seizures(MES) in mice 0.5 hr after ip administration; active at 600 mg/kg; format: functional, organism-based; parameters: dose 600 mg/kg
Mus musculus [11] = test: In vivo anticonvulsant activity against electric shock induced seizures(MES) in mice 0.5 hr after ip administration; active at 300 mg/kg; format: functional, organism-based; parameters: dose 300 mg/kg
Mus musculus [12] = test: In vivo anticonvulsant activity against electric shock induced seizures(MES) in mice 4 hr after ip administration; active at 300 mg/kg; format: functional, organism-based; parameters: dose 300 mg/kg
Mus musculus [13] = test: In vivo anticonvulsant activity against pentylene tetrazole seizure threshold(SMC) in mice 0.5 hr after sc administration; active at 600 mg/kg; format: functional, organism-based; parameters: dose 600 mg/kg
[14] = target: T1, GABA-A receptor; anion channel (Rattus norvegicus); test: Displacement of [3H]GABA from Gamma-aminobutyric acid A receptor binding sites in brain homogenates (relative to 1 mM GABA) at 100 uM; format: tissue-based; method in brief: as §1
Mus musculus [15] = test: In vivo neurotoxicity at 600 mg/kg, number of animals exhibiting neurotoxicity in the rotarod test / number of animals tested at 4 hr; 0/2; format: toxicity, organism-based; parameters: dose 600 mg/kg
Mus musculus [16] = test: In vivo neurotoxicity at 600 mg/kg, number of animals exhibiting neurotoxicity in the rotarod test / number of animals tested at 0.5 hr; 0/4; format: toxicity, organism-based; parameters: dose 600 mg/kg
Mus musculus [17] = test: In vivo anticonvulsant activity against electric shock induced seizures(MES) in mice 4 hr after ip administration; indicates inactive at 600 mg/kg; format: functional, organism-based; parameters: dose 600 mg/kg
Mus musculus [18] = test: In vivo anticonvulsant activity against electric shock induced seizures(MES) in mice 0.5 hr after ip administration; indicates inactive at 600 mg/kg; format: functional, organism-based; parameters: dose 600 mg/kg
Mus musculus [19] = test: In vivo anticonvulsant activity against pentylenetetrazole seizure threshold(SMC) in mice 0.5 hr after sc administration; indicates inactive at 600 mg/kg; format: functional, organism-based; parameters: dose 600 mg/kg
Mus musculus [20] = test: In vivo anticonvulsant activity against pentylene tetrazole seizure threshold(SMC) in mice 4 hr after sc administration; indicates inactive at 600 mg/kg; format: functional, organism-based; parameters: dose 600 mg/kg

## CCCCN1C(=O)CCP1(=O)c1ccccc1 (configuration not stated)
[1]
  inhibition: 17%
Rattus norvegicus
  inhibition: 67%

## CCc1cc(OP(=S)(OC)OC)ccc1[N+](=O)[O-]
[2]
  logP: 3.84

## COP(=S)(OC)Oc1ccc([N+](=O)[O-])cc1Cl [DICAPTHON]
[2]
  logP: 3.44

## CC(=O)Nc1ccccc1OP(=O)(Oc1ccccc1NC(C)=O)c1ccccc1
[1]
  inhibition: 46%
Mus musculus [3]
  Anticonvulsant activity: inactive
Mus musculus [4]
  Toxicity: Not Active
Mus musculus [5]
  Anticonvulsant activity: inactive
Mus musculus [6]
  Anticonvulsant activity: inactive
Mus musculus [7]
  Anticonvulsant activity: inactive
Mus musculus [8]
  Toxicity: Not Active

## CC(C)(C)CC(C)(C)NP(=O)(Oc1ccccc1)Oc1ccccc1
[9]
  inhibition: 65%
Mus musculus [10]
  Anticonvulsant activity: active at 600 mg/kg

## CCOP(=O)(OCC)Oc1ccccc1NC(C)=O
Mus musculus [11]
  Anticonvulsant activity: active at 300 mg/kg
Mus musculus [12]
  Anticonvulsant activity: active at 300 mg/kg
Mus musculus [13]
  Anticonvulsant activity: active at 300 mg/kg

## COP(=S)(OC)Oc1cc(C)c([N+](=O)[O-])c(C)c1
[2]
  logP: 3.89

## CCOP(=S)(OCC)Oc1ccc(SC)c(Cl)c1
[2]
  logP: 5.06

## CC(=O)Nc1ccccc1OP(=O)(Oc1ccccc1)Oc1ccccc1
[1]
  inhibition: 54%
[9]
  inhibition: 36%
Mus musculus [3]
  Anticonvulsant activity: inactive
Mus musculus [4]
  Toxicity: Not Active
Mus musculus [5]
  Anticonvulsant activity: inactive
Mus musculus [6]
  Anticonvulsant activity: inactive
Mus musculus [7]
  Anticonvulsant activity: inactive
Mus musculus [8]
  Toxicity: Not Active

## COP(=S)(OC)Oc1ccc([N+](=O)[O-])c(Cl)c1 [CHLORTHION]
[2]
  logP: 3.45

## COP(=S)(OC)Oc1cccc(NC(C)=O)c1
[14]
  inhibition: inactive

## NCCOP(=O)(O)Oc1ccccc1
[1]
  inhibition: 13%
[9]
  inhibition: 40%
Mus musculus [3]
  Anticonvulsant activity: inactive
Mus musculus [5]
  Anticonvulsant activityAnticonvulsant activity: inactive
Mus musculus [6]
  Anticonvulsant activity: inactive
Mus musculus [7]
  Anticonvulsant activity: inactive

## COP(=S)(OC)Oc1ccc([N+](=O)[O-])cc1 [METHYL PARATHIONE]
[2]
  logP: 2.51

## CC(CNP(=O)(Oc1ccccc1)Oc1ccccc1)NP(=O)(Oc1ccccc1)Oc1ccccc1 (configuration not stated)
[9]
  inhibition: 20%

## NCCCP(=O)(O)O
[1]
  inhibition: 12%
[9]
  inhibition: 91%
Mus musculus [3]
  Anticonvulsant activity: inactive
Mus musculus [4]
  Toxicity: Not Active
Mus musculus [5]
  Anticonvulsant activity: inactive
Mus musculus [6]
  Anticonvulsant activity: inactive
Mus musculus [7]
  Anticonvulsant activity: inactive
Mus musculus [8]
  Toxicity: Not Active

## CCOP(=S)(OCC)Oc1ccccc1NC(C)=O
[9]
  inhibition: 35%

## Nc1cccc(P(=O)(Oc2ccccc2)Oc2ccccc2)c1
[9]
  inhibition: 51%

## CCOP(=S)(OCC)Oc1ccccc1
[2]
  logP: 3.46

## NCCOP(=O)(O)c1ccccc1
[1]
  inhibition: 15%
Mus musculus [15]
  Toxicity: 0
[9]
  inhibition: 16%
Mus musculus [16]
  Toxicity: 0
Mus musculus [17]
  Anticonvulsant activity: inactive
Mus musculus [18]
  Anticonvulsant activity: inactive
Mus musculus [19]
  Anticonvulsant activity: inactive
Mus musculus [20]
  Anticonvulsant activity: inactive

## CCOP(=S)(OCC)Oc1ccc([N+](=O)[O-])cc1 [PARATHION]
[2]
  logP: 2.98

## CCOP(=O)(OCC)Oc1ccc(SC)c(Cl)c1
[2]
  logP: 3.21
